In paper PMC6939458 (Cancer cell, 2019):
Several values for one entry are separate records, joined by “and”; a condition that tells them apart may be missing. Identical values can stand only once.

How the values were obtained:
MYC/MAX/DNA complex = MYC/MAX/DNA complex (Homo sapiens, UniProt P01106); assay: EMSA, MYC/MAX/DNA complex formation; type: biochemical
MAX/MAX homodimer = MAX/MAX homodimer (Homo sapiens, UniProt P61244); assay: EMSA, MAX/MAX homodimer binding to E-box DNA; type: biochemical
GSK3β-mediated MYC pT58 = GSK3β-mediated MYC pT58 (Homo sapiens, UniProt P01106); assay: In vitro kinase assay; type: biochemical; conditions: 6 μM
Summary of the method: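 Phosphorylation reactions were run in kinase buffer (25 mM Tris-HCl pH 7.5, 5 mM β-glycerophosphate, 2 mM DTT, 0.1 mM sodium vanadate, 10 mM MgCl₂) at room temperature for 2 hr in total.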

[1] = test system: pheochromocytoma PC12 cells; assay: Cell viability, PC12 cells; type: cell-based; conditions: PC12, does not require MYC/MAX dimer for proliferation
Summary of the method: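 PC12 cells were grown in F-12K with 2% heat-inactivated FBS and 12.5% horse serum. They were seeded at 1000 to 5000 cells per well in 96-well plates and treated for 2 to 7 days. Read-out was viable-cell count or MTS absorbance at 490 nm.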

[2] = test system: MYC target gene expression; assay: RNA-seq and RT-qPCR gene expression; type: cell-based, human
Summary of the method: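 MYCT58A cells were PC3 transduced with Flag-MYCT58A lentivirus and selected with 1.5 μg/ml puromycin. RT-qPCR used human MYC and 18S rRNA primers. For RNA-seq, PC3 cells were treated for 24 hr in triplicate and RNA was extracted after a PBS wash.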

[3] = Pharmacokinetics of 361 in C57BL/6 mice; type: in vivo; conditions: male, C57BL/6, mouse, plasma, 50 mg/kg
[4] = test system: human prostate cancer patient derived xenografts; assay: Prostate cancer PDX model; type: in vivo, mouse; conditions: 55 mg/kg/day, 3 consecutive days a week for 2 weeks
Summary of the method: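 Minced fragments (~10 mm²) of prostate PDX TM00298 were implanted into the flanks of male NSG mice. Once grafts were measurable, test compound was given i.p. at 55 mg/kg/day on 3 consecutive days a week for two weeks. Tumour growth was expressed as percentage, n = 9 or 10 grafts.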

[5] = Maximum tolerated dose / acute toxicity in mice; type: in vivo; conditions: 361-treated mice

Sequence of MYC/MAX/DNA complex (P01106 368-454, one chain of several): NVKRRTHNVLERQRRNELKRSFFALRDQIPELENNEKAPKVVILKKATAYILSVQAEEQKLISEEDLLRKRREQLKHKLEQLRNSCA
Sequence of MAX/MAX homodimer (P61244 whole entry): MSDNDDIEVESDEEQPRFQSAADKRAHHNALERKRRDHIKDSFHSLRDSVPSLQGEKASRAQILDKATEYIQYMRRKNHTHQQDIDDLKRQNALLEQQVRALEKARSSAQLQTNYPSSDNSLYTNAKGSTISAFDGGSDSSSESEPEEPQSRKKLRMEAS
Sequence of GSK3β-mediated MYC pT58 (P01106 16-454): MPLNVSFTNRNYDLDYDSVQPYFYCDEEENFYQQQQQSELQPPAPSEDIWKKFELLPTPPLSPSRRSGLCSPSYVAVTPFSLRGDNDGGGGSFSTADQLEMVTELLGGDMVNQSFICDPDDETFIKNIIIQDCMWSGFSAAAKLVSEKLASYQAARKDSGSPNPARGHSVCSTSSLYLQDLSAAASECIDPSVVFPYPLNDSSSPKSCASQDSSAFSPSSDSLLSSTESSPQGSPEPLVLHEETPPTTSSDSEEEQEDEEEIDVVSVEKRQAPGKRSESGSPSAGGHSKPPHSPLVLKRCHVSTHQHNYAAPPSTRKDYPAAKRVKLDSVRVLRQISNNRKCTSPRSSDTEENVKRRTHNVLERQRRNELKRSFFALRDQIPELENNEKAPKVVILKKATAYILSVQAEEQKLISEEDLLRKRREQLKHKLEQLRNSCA

**Q.** Which “disruption of MYC/MAX/DNA complex formation” value (MYC/MAX/DNA complex; EMSA) does the source give for `Cn1nc(C(F)(F)F)cc1-c1ccc(OCc2ccc(Cl)cc2)c(-c2cc(C(F)(F)F)cc(C(F)(F)F)c2)c1O` [Compound 361, 6-((4-chlorobenzyl)oxy)-3-(1-methyl-3-(trifluoromethyl)-1H-pyrazol-5-yl)-3’,5’-bis(trifluoromethyl)-[1,1’-biphenyl]-2-ol] here?
**A.** Its value is “impaired”.

**Q.** And the activity in vitro (MYC/MAX/DNA complex; EMSA and cell viability assays)?
**A.** The activity in vitro was “active”.

**Q.** And the “MAX/MAX homodimer binding to E-box DNA” value (MAX/MAX homodimer)?
**A.** Its value is “but not the closely related MAX/MAX homodimer”.

**Q.** What about the “pT58 levels in in vitro kinase assay” value (GSK3β-mediated MYC pT58) of the same compound?
**A.** The value was “significantly increased pT58 levels”.

**Q.** And the “effect on cell viability” value [1]?
**A.** Its value is “little effect”.

**Q.** What about the “MYC mRNA levels” value [2] of the same compound?
**A.** The value was “not altered”.

**Q.** And the “expression of MYC target genes CDC25A and MYB” value ([2]; 6 μM, 24 hr, MYCT58A-expressing cells)?
**A.** Its value is “potently suppressed”.

**Q.** What about the “MYC target gene expression (GSEA, six gene sets)” value ([2]; 6 μM, 24 hr, RNA-seq) of the same compound?
**A.** Its value is “significantly down regulated in all gene sets”.

**Q.** And the Cmax ([3]; ip)?
**A.** Its Cmax is 27200 ng/mL and 46 µM.

**Q.** What about the concentration at 24 hr ([3]; ip) of the same compound?
**A.** Its concentration at 24 hr is 12700 ng/mL and 21 µM.

**Q.** And the half-life ([3]; ip)?
**A.** Its half-life is 44 h.

**Q.** And the Cmax ([3]; po)?
**A.** The Cmax was 13900 ng/mL and 23 µM.

**Q.** And the concentration at 24 hr ([3]; po)?
**A.** The concentration at 24 hr was 9 µM and 5280 ng/mL.

**Q.** What about the half-life ([3]; po) of the same compound?
**A.** Its half-life is 20 h.

**Q.** And the anti-tumor efficacy [4]?
**A.** Its anti-tumor efficacy is “confirmed 361 anti-tumor efficacy”.

**Q.** And the “histopathological analysis of major organs” value [5]?
**A.** The value was “suppression of the splenic white pulp and hepatocyte hypertrophy”.
